Reference: ChEMBL document CHEMBL4038346, “Effect of Nitrogen Atom Substitution in A3 Adenosine Receptor Binding: N-(4,6-Diarylpyridin-2-yl)acetamides as Potent and Selective Antagonists” (J Med Chem, 2017)
Values belong to the molecule of their own block, whether it stands above or below them. The source made the active and inactive calls. The calls are words filed in the database; no cut-off is given here.

Assays:
Adenosine receptor A3 = target: T1, Adenosine receptor A3 (Homo sapiens, UniProt P0DMS8); experiment: (§1) Displacement of [3H]NECA from human adenosine A3 receptor expressed in human HeLa cell membranes after 180 mins
T1 sequence (P0DMS8 whole entry): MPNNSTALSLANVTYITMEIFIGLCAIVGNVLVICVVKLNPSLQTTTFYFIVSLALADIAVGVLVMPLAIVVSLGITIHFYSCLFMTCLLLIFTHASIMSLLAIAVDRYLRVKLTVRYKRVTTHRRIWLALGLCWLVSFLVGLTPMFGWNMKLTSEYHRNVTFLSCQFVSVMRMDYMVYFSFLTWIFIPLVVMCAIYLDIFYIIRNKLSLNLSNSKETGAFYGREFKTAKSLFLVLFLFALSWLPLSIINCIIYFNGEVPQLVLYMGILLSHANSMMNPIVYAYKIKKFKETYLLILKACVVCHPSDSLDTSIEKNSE

[1] = target: T2, Adenosine receptor A1 (Homo sapiens) (UniProt P30542); experiment: Displacement of [3H]DPCPX from human adenosine A1 receptor expressed in CHO cell membranes at 1 uM after 60 mins relative to control
T2 sequence (whole entry): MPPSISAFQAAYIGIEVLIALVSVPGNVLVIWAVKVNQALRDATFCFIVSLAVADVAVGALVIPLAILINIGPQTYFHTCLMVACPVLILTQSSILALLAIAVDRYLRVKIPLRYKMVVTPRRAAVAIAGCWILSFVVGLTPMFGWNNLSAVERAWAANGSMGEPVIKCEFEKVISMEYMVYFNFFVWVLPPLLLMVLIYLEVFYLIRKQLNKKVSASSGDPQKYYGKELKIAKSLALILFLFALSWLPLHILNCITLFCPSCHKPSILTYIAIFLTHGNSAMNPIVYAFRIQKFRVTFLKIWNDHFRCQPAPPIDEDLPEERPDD

[2] = target: T3, Adenosine receptor A2b (Homo sapiens) (UniProt P29275); experiment: Displacement of [3H]DPCPX from human adenosine A2B receptor expressed in HEK293 cell membranes at 1 uM after 30 mins relative to control
T3 sequence (whole entry): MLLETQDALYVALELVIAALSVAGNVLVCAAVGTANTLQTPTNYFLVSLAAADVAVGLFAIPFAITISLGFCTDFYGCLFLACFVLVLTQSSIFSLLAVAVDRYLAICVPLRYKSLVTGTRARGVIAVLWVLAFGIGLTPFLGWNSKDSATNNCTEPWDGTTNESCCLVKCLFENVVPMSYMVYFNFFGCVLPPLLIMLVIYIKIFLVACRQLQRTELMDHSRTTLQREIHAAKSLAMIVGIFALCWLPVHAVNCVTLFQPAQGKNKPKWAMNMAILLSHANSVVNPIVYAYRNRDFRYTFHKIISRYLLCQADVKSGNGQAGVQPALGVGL

Adenosine receptor A2a [3] = target: T4, Adenosine receptor A2a (Homo sapiens, UniProt P29274); experiment: Displacement of [3H]ZM241385 from human adenosine A2A receptor expressed in human HeLa cell membranes at 1 uM after 30 mins relative to control
Adenosine receptor A1 = target: T5, Adenosine receptor A1 (Homo sapiens, UniProt P30542); experiment: Displacement of [3H]DPCPX from human adenosine A1 receptor expressed in CHO cell membranes after 60 mins
T5 sequence (P30542 whole entry): T2 sequence (whole entry)

[4] = target: T6, Adenosine receptor A3 (Homo sapiens) (UniProt P0DMS8); experiment: Antagonist activity at human adenosine A3 receptor expressed in CHO cells assessed as decrease in NECA-induced inhibition of forskolin-stimulated cAMP formation preincubated for 15 mins followed by NECA addition for 10 mins and subsequent forskolin challenge for 5 mins by enzyme immunoassay; format: functional, cell-based
T6 sequence (whole entry): T1 sequence (P0DMS8 whole entry)
How it was run: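 CHO-A3 cells seeded at 20 000/well in DMEM-F12 with 10% FCS and 1% L-glutamine, grown 24 h at 37 °C, 5% CO2. Washed, then preincubated 15 min at 37 °C in DMEM-F12/25 mM HEPES pH 7.4 with 30 μM rolipram plus antagonist.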

[5] = target: Adenosine receptors; A1 & A3 (Homo sapiens) (UniProt P30542+P0DMS8); experiment: Selectivity ratio of Ki for human adenosine A1 receptor expressed in CHO cell membranes to Ki for human adenosine A3 receptor expressed in human HeLa cell membranes; format: cell-based
[6] = target: T6, Adenosine receptor A3 (Homo sapiens); experiment: as §1
Adenosine receptor A2a [7] = target: T4, Adenosine receptor A2a; experiment: Displacement of [3H]ZM241385 from human adenosine A2A receptor expressed in human HeLa cell membranes after 30 mins
Adenosine receptor A2b = target: T7, Adenosine receptor A2b (Homo sapiens, UniProt P29275); experiment: Displacement of [3H]DPCPX from human adenosine A2B receptor expressed in HEK293 cell membranes after 30 mins
T7 sequence (P29275 whole entry): T3 sequence (whole entry)

T4 sequence (P29274 whole entry): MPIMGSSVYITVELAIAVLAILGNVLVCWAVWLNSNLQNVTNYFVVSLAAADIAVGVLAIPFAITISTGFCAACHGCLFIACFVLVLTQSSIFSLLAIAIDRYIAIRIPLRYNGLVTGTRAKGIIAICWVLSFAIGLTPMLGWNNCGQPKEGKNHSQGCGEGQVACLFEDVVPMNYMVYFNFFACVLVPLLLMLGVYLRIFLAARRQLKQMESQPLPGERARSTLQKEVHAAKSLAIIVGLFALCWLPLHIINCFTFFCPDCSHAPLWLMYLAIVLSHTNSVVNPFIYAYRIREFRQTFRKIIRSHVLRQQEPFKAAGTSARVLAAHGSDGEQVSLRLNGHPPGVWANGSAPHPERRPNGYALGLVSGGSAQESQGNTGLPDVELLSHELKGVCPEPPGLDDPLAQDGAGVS

Ki (Adenosine receptor A3): 35.2 nM
inhibition [1]: 3%
inhibition [2]: 1%
inhibition (Adenosine receptor A2a [3]): 3%
Structure (SMILES): COc1ccc(OC)c(-c2cc(NC(C)=O)nc(-c3cc(OC)ccc3OC)c2)c1

inhibition (Adenosine receptor A2a [3]): 1%
Structure (SMILES): COc1ccc(-c2cc(NC(C)=O)nc(-c3ccc(OC)c(OC)c3)c2)cc1OC

inhibition (Adenosine receptor A2a [3]): 4%
Structure (SMILES): CC(=O)Nc1cc(-c2ccc(C(C)=O)cc2)cc(-c2ccc(C(C)=O)cc2)n1

Ki (Adenosine receptor A1): 91.1 nM
Ki (Adenosine receptor A3): 2.8 nM
Kb [4]: 1.9 nM
inhibition [2]: 27%
inhibition (Adenosine receptor A2a [3]): 9%
Ratio Ki [5]: 30
Structure (SMILES): CC(=O)Nc1cc(-c2ccc3c(c2)OCO3)cc(-c2ccc3c(c2)OCO3)n1

inhibition (Adenosine receptor A2a [3]): 1%
Structure (SMILES): CC(=O)Nc1cc(-c2ccc(OC(F)(F)F)cc2)cc(-c2ccc(OC(F)(F)F)cc2)n1

Ki (Adenosine receptor A1): 239 nM
inhibition (Adenosine receptor A2a [3]): 21%
Structure (SMILES): COc1cccc(-c2cc(NC(C)=O)nc(-c3cccc(OC)c3)c2)c1

Ki (Adenosine receptor A3): 781 nM
inhibition [1]: 8%
inhibition [2]: 19%
inhibition (Adenosine receptor A2a [3]): 1%
Structure (SMILES): COc1ccccc1-c1cc(NC(C)=O)nc(-c2ccccc2OC)c1

inhibition [6]: Active
Structure (SMILES): COc1ccccc1-c1cc(NC(C)=O)nc(-c2ccccc2OC)n1

inhibition (Adenosine receptor A2a [3]): 1%
Structure (SMILES): CC(=O)Nc1cc(-c2ccc(C)cc2)cc(-c2ccc(C)cc2)n1

inhibition (Adenosine receptor A2a [3]): 1%
Structure (SMILES): COc1cccc(OC)c1-c1cc(NC(C)=O)nc(-c2c(OC)cccc2OC)c1

inhibition (Adenosine receptor A2a [3]): 2%
Structure (SMILES): CSc1ccc(-c2cc(NC(C)=O)nc(-c3ccc(SC)cc3)c2)cc1

inhibition [6]: Active
Structure (SMILES): CC(=O)Nc1cc(-c2ccc(C(C)=O)cc2)nc(-c2ccc(C(C)=O)cc2)n1

Ki (Adenosine receptor A3): 116 nM
inhibition [1]: 8%
inhibition [2]: 4%
inhibition (Adenosine receptor A2a [3]): 15%
Structure (SMILES): COc1cc(-c2cc(NC(C)=O)nc(-c3cc(OC)c(OC)c(OC)c3)c2)cc(OC)c1OC

inhibition (Adenosine receptor A2a [3]): 2%
Structure (SMILES): COc1cc(OC)cc(-c2cc(NC(C)=O)nc(-c3cc(OC)cc(OC)c3)c2)c1

inhibition (Adenosine receptor A2a [3]): 2%
Structure (SMILES): COc1ccc(-c2cc(NC(C)=O)nc(-c3ccc(OC)cc3OC)c2)c(OC)c1

inhibition (Adenosine receptor A2a [3]): 15%
Structure (SMILES): COc1ccc(-c2cc(NC(C)=O)nc(-c3ccc(OC)cc3)c2)cc1

Ki (Adenosine receptor A2a [7]): 353 nM
Structure (SMILES): COc1cccc(-c2cc(NC(C)=O)nc(-c3cccc(OC)c3OC)c2)c1OC

Ki (Adenosine receptor A1): 21.1 nM
Ki (Adenosine receptor A3): 98.5 nM
Ki (Adenosine receptor A2b): 51.2 nM
inhibition (Adenosine receptor A2a [3]): 49%
Structure (SMILES): CC(=O)Nc1cc(-c2ccccc2)cc(-c2ccccc2)n1
